Reference: ChEMBL document CHEMBL4052817 (J Med Chem, 2017)
Active and inactive are the calls of the source. The calls are words filed in the database; no cut-off is given here.

What was measured:
[1] = system: Canis familiaris; assay: Half life in beagle dog assessed as (R)-3-(5-fluoro-1H-indol-3-yl)pyrrolidine-2,5-dione at 3 mg/kg, po; format: ADME, organism-based, Canis lupus familiaris; settings: in vivo
[2] = Ratio of unbound drug level in brain to plasma in po dosed rat assessed as (R)-3-(5-fluoro-1H-indol-3-yl)pyrrolidine-2,5-dione; format: ADME, organism-based
Outline: (§1)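 Racemate dosed orally to rats; active enantiomer measured in brain, CSF and plasma; total brain/plasma ratio and unbound brain/unbound plasma ratio calculated.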

[3] = system: Mus musculus; assay: AUC (infinity) in CD-1 mouse assessed as (R)-3-(5-fluoro-1H-indol-3-yl)pyrrolidine-2,5-dione at 3 mg/kg, po; format: ADME, organism-based; design: dose 3 mg/kg, route oral, time infinity; settings: in vivo
[4] = system: Renca; assay: Antitumor activity against mouse Renca tumor model administered as monotherapy; format: functional
[5] = system: Canis familiaris; assay: Volume of distribution at steady state in beagle dog assessed as (R)-3-(5-fluoro-1H-indol-3-yl)pyrrolidine-2,5-dione at 1 mg/kg, iv by LC-MS/MS method; format: ADME, organism-based, Canis lupus familiaris; settings: in vivo
[6] = target: T1, Cytochrome P450 3A4 (Homo sapiens, UniProt P08684); assay: Time/NADPH-dependent inhibition of CYP3A4 (unknown origin); format: ADME
T1 sequence (P08684 whole entry): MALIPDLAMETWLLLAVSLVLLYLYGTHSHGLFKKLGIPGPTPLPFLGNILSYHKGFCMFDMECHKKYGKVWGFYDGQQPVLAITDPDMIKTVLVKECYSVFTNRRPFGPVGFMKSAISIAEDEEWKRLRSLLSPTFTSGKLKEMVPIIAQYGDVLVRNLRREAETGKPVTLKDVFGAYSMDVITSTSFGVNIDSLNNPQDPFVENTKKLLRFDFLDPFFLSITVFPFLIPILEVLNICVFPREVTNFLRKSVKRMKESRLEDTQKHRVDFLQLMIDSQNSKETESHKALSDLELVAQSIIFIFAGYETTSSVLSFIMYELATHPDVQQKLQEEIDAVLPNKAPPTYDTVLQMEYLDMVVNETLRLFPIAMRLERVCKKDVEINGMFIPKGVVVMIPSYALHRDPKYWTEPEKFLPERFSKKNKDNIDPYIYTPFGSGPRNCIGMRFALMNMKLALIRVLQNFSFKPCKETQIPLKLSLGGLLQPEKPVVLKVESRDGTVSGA

[7] = Drug metabolism in mouse hepatocytes assessed as hydrolysis; format: ADME, cell-based, Hepatocyte
[8] = target: T1, Cytochrome P450 3A4; assay: Inhibition of CYP3A4 (unknown origin); format: ADME
[9] = system: Rattus norvegicus; assay: Volume of distribution at steady state in Wistar-Han rat assessed as (R)-3-(5-fluoro-1H-indol-3-yl)pyrrolidine-2,5-dione at 1 mg/kg, iv by LC-MS/MS method; format: ADME, organism-based; settings: in vivo
[10] = system: Rattus norvegicus; assay: AUC (infinity) in Wistar-Han rat assessed as (R)-3-(5-fluoro-1H-indol-3-yl)pyrrolidine-2,5-dione at 1 mg/kg, iv by LC-MS/MS method; format: ADME, organism-based; design: dose 1 mg/kg, time infinity, route intravenous; settings: in vivo
Outline: (§2)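 Racemate given as a single 1 mg/kg IV dose to male CD-1 mice, Wistar-Han rats or beagle dogs (n=3 per species). Plasma levels of the (R)-enantiomer measured by chiral LC-MS/MS. Mean AUCinf, CLp, Vss and t1/2 reported.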

[11] = system: Mus musculus; assay: Oral bioavailability in CD-1 mouse assessed as (R)-3-(5-fluoro-1H-indol-3-yl)pyrrolidine-2,5-dione at 3 mg/kg; format: ADME, organism-based; settings: in vivo
[12] = Total brain to plasma partition coefficient, Kp in po dosed rat assessed as (R)-3-(5-fluoro-1H-indol-3-yl)pyrrolidine-2,5-dione; format: ADME, organism-based; outline: as §1
[13] = Drug excretion in rat bile assessed as (R)-3-(5-fluoro-1H-indol-3-yl)pyrrolidine-2,5-dione; format: ADME; settings: in vivo
Outline: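 Racemate dosed to rats (urine and bile collected) and to dogs (urine collected). The percentage of the dose excreted as unchanged (R)-enantiomer was measured.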

[14] = system: Canis familiaris; assay: AUC (infinity) in beagle dog assessed as (R)-3-(5-fluoro-1H-indol-3-yl)pyrrolidine-2,5-dione at 1 mg/kg, iv by LC-MS/MS method; format: ADME, organism-based, Canis lupus familiaris; design: dose 1 mg/kg, route intravenous, time infinity; settings: in vivo; outline: as §2
[15] = system: Mus musculus; assay: Half life in CD-1 mouse assessed as (R)-3-(5-fluoro-1H-indol-3-yl)pyrrolidine-2,5-dione at 3 mg/kg, po; format: ADME, organism-based; settings: in vivo
[16] = Drug metabolism in human hepatocytes assessed as oxidation; format: ADME, cell-based, Hepatocyte
[17] = system: MC-38; assay: Antitumor activity against mouse MC38 tumor model administered as monotherapy; format: functional
[18] = target: T2, Cytochrome P450 2C19 (Homo sapiens, UniProt P33261); assay: Time-dependent inhibition of CYP2C19 (unknown origin); format: ADME
T2 sequence (P33261 whole entry): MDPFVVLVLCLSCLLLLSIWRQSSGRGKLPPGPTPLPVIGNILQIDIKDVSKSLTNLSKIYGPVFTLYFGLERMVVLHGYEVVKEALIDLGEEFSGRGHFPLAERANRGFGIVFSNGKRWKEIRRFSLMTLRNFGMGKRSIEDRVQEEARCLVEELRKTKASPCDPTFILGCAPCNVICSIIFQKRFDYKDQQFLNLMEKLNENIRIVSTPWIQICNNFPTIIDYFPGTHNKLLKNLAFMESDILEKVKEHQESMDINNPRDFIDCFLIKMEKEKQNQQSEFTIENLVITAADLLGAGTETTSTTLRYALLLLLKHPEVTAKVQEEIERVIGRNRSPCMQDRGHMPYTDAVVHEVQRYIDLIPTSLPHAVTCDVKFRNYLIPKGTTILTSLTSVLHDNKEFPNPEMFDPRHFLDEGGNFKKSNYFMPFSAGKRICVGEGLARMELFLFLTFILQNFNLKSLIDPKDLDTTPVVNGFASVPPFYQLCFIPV

[19] = system: Rattus norvegicus; assay: Cmax in Wistar-Han rat assessed as (R)-3-(5-fluoro-1H-indol-3-yl)pyrrolidine-2,5-dione at 3 mg/kg, po; format: ADME, organism-based; design: dose 3 mg/kg, route oral; settings: in vivo
[20] = target: Indoleamine 2,3-dioxygenase 2 (Homo sapiens) (UniProt Q6ZQW0); assay: Inhibition of human recombinant IDO-2 up to 200 uM using tryptophan as substrate after 22 mins by LC-MS/MS method
Indoleamine 2,3-dioxygenase 2 (Homo sapiens), sequence (Q6ZQW0 whole entry): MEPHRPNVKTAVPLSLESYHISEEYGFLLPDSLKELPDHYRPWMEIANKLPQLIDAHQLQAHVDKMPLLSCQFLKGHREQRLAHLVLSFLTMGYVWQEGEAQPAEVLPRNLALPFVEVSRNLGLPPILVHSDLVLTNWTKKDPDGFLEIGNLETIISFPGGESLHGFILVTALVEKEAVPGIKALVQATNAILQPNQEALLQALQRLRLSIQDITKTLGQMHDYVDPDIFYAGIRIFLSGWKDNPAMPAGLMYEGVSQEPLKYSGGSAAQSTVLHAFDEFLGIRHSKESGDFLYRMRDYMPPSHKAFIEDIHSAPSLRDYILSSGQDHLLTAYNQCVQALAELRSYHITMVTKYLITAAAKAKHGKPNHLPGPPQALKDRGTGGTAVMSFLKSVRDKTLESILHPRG
Outline: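 Human IDO2 at 250 nM with inhibitor in duplicate, room temperature, in Mg/Ca-free PBS with 20 mM ascorbate, 10 μM methylene blue, 800 nM catalase, 15 μM tryptophan; HCl stop after 22 min; kynurenine quantified by RapidFire SPE-MS/MS; two replicates, geometric means.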

[21] = system: Canis familiaris; assay: Half life in beagle dog assessed as (R)-3-(5-fluoro-1H-indol-3-yl)pyrrolidine-2,5-dione at 1 mg/kg, iv by LC-MS/MS method; format: ADME, organism-based, Canis lupus familiaris; settings: in vivo
[22] = Drug metabolism in mouse hepatocytes assessed as oxidation; format: ADME, cell-based, Hepatocyte
[23] = system: 4T1; assay: Antitumor activity against mouse 4T1 tumor model administered as monotherapy; format: functional
[24] = target: Cytochrome P450 2D6 (Homo sapiens, UniProt P10635); assay: Inhibition of CYP2D6 (unknown origin); format: ADME
Cytochrome P450 2D6, sequence (P10635 whole entry): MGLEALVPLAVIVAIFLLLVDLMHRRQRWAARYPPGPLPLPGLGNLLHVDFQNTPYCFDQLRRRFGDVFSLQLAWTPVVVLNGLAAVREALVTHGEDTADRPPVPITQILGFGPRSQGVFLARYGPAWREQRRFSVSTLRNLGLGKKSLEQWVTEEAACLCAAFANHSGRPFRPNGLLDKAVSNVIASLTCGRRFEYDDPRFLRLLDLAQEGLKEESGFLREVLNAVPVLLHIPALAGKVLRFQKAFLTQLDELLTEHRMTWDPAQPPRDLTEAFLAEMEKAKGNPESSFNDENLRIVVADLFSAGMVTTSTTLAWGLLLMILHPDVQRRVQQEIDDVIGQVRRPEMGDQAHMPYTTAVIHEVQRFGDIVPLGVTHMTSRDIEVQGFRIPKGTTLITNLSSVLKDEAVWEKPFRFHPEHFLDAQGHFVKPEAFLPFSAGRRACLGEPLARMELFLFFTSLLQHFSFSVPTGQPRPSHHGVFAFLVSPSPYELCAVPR

[25] = system: Hepatocyte; assay: Induction of CYP1A2 mRNA expression in human hepatocytes at <100 uM; format: ADME, cell-based
[26] = Intrinsic apparent clearance in dog hepatocytes assessed per million cells; format: ADME, cell-based, Canis lupus familiaris, Hepatocyte
[27] = system: Mus musculus; assay: Volume of distribution at steady state in CD-1 mouse assessed as (R)-3-(5-fluoro-1H-indol-3-yl)pyrrolidine-2,5-dione at 1 mg/kg, iv by LC-MS/MS method; format: ADME, organism-based; settings: in vivo
[28] = system: Rattus norvegicus; assay: Half life in Wistar-Han rat assessed as (R)-3-(5-fluoro-1H-indol-3-yl)pyrrolidine-2,5-dione at 1 mg/kg, iv by LC-MS/MS method; format: ADME, organism-based; settings: in vivo; outline: as §2
[29] = target: T3, Cytochrome P450 1A2 (Homo sapiens, UniProt P05177); assay: Time-dependent inhibition of CYP1A2 (unknown origin); format: ADME
T3 sequence (P05177 whole entry): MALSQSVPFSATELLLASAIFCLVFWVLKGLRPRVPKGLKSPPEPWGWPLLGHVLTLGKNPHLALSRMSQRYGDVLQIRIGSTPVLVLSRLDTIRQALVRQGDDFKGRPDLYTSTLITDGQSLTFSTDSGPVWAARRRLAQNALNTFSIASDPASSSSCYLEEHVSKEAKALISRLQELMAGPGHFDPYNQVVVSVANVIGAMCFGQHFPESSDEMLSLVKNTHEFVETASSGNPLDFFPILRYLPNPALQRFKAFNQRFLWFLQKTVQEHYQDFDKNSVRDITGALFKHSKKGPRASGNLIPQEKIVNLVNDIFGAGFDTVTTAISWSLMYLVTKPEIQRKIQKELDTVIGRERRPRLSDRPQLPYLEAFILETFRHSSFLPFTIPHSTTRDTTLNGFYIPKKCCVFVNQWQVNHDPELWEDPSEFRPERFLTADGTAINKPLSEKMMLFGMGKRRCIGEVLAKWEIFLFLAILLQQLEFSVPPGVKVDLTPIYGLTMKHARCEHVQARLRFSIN

[30] = target: T2, Cytochrome P450 2C19; assay: Inhibition of CYP2C19 (unknown origin); format: ADME
[31] = system: Hepatocyte; assay: Induction of CYP3A4 mRNA expression in human hepatocytes at <100 uM; format: ADME, cell-based
[32] = target: Voltage-gated inwardly rectifying potassium channel KCNH2 (Homo sapiens, UniProt Q12809); assay: Inhibition of human ERG up to 300 uM relative to control
Voltage-gated inwardly rectifying potassium channel KCNH2, sequence (Q12809 whole entry): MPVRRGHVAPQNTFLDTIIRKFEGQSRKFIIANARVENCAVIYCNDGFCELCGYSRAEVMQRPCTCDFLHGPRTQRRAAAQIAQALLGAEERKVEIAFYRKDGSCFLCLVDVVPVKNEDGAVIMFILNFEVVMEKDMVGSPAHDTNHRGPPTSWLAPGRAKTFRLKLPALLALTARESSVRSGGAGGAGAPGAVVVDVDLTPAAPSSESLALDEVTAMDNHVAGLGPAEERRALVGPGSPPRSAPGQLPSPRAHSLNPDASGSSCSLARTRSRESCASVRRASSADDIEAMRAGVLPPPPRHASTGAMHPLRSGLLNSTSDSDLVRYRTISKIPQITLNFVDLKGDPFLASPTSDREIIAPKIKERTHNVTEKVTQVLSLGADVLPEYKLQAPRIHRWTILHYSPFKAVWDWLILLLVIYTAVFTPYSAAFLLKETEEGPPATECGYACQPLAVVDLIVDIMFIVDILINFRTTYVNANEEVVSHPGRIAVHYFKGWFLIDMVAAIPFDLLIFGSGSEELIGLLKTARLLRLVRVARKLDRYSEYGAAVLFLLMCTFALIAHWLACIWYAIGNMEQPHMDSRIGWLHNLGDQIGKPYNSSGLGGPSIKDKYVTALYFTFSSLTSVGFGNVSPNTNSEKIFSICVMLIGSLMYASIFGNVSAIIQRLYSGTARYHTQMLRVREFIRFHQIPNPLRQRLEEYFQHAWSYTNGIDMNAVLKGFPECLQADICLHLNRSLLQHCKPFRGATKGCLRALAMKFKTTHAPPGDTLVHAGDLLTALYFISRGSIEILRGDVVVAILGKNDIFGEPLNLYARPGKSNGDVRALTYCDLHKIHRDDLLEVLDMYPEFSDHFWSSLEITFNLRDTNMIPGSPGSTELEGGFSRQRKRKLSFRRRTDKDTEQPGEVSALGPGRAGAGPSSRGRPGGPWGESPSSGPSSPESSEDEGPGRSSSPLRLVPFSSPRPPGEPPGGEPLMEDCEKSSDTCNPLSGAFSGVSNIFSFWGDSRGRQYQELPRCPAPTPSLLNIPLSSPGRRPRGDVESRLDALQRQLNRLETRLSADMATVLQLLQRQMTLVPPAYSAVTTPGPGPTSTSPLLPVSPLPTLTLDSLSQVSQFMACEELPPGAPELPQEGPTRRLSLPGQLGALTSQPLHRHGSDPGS

[33] = system: Rattus norvegicus; assay: Half life in Wistar-Han rat assessed as (R)-3-(5-fluoro-1H-indol-3-yl)pyrrolidine-2,5-dione at 3 mg/kg, po; format: ADME, organism-based; settings: in vivo
[34] = Drug metabolism in dog hepatocytes assessed as oxidation; format: ADME, cell-based, Canis lupus familiaris, Hepatocyte

For O=C1CC(c2c[nH]c3ccc(F)cc23)C(=O)N1 (centres undefined) [PF-06840003], the t1/2 [1] was 0.84 h, the “K(p,uu,brain)” value [2] was 0.2 and the AUC [3] was 2170 ng·h/mL. The Activity [4] was “Active”, the Vdss [5] was 0.957 L/kg and the “inhibition (INH)” value [6] was “Not Active”. For the same molecule, the Drug metabolism [7] was “Metabolite_Detected”, the IC50 [8] was over 100 µM and the Vdss [9] was 0.639 L/kg. For the same molecule, the AUC [10] was 2520 ng·h/mL, the F [11] was 59.3% and the Kp [12] was 0.51. For the same molecule, the Drug excretion [13] was under 1 %ID, the AUC [14] was 423 ng·h/mL and the t1/2 [15] was 2.48 h. The Drug metabolism [16] was “Metabolite_Detected”, the Activity [17] was “Active” and the TDI [18] was “Not Active”. The Cmax [19] was 985 ng/mL, the inhibition [20] was “inactive” and the t1/2 [21] was 0.802 h. For the same molecule, the Drug metabolism [22] was “Metabolite_Detected”, the Activity [23] was “Active” and the IC50 [24] was over 100 µM. For the same molecule, the Activity [25] was “Not Active”, the “CLH(app)” value [26] was 10.3 µL/min and the Vdss [27] was 0.787 L/kg. The t1/2 [28] was 2.22 h, the TDI [29] was “Not Active” and the IC50 [30] was 78 µM. For the same molecule, the Activity [31] was “Not Active”, the “inhibition (INH)” value [32] was under 50% and the t1/2 [33] was 2.42 h. For the same molecule, the Drug metabolism [34] was “Metabolite_Detected”.
